PMC11850876 (Scientific Reports, 2025)
Where two headings read alike, the source gives them in different places.

Tests used:
[1] = test system: healthy human breast epithelial (MCF-10 A) cell line; assay: MTT cytotoxicity assay, MCF-10 A; type: cell-based
Outline: (§1)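 Cells came from the Pasteur Institute, Tehran, and were seeded at 5 × 10^4 cells/well. After 24 h, four concentrations of test compound were added in triplicate, with medium-only and 0.5% DMSO controls. Exposure was 48 and 72 h. MTT formazan was dissolved in DMSO and read at 570 nm. IC50 was taken from % inhibition (mean ± SD, n=3). SI = IC50 MCF-10 A / IC50 MCF-7.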

[2] = test system: MCF-7 breast cancer cell line; assay: MTT cytotoxicity assay, MCF-7; type: cell-based, human; conditions: for IC50: Homo sapiens; for Selectivity Index (SI) 48 h: IC50 MCF-10 A / IC50 MCF-7, 48 h; for Selectivity Index (SI) 72 h: IC50 MCF-10 A / IC50 MCF-7, 72 h
Outline: as §1

[3] = DPPH radical scavenging assay; conditions: read-out: DPPH radical scavenging IC50 ± SD; DPPH 0.1 mM in MeOH, 60 min, 517 nm
Outline: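 Each test compound was prepared at 1.0 mg/mL in DMSO and mixed 1:1 by volume with 0.1 mM DPPH in MeOH. The mixture was kept in the dark at RT for 60 min. Absorbance was read at 517 nm against a DPPH control. % scavenging = (Abs control − Abs sample)/Abs control × 100.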

[4] = 48 h, read-out: IC50 ±SD MCF-10 A 48 h
[5] = 72 h, read-out: IC50 ±SD MCF-10 A 72 h
[6] = MCF7, 48 h, read-out: IC50 ±SD MCF-7 48 h
[7] = MCF7, 72 h, read-out: IC50 ±SD MCF-7 72 h

IC50 [3] | SMILES | IC50 [1, 4] | IC50 [1, 5] | IC50 [2, 6] | IC50 [2, 7] | Selectivity Index (SI) 48 h [2] | Selectivity Index (SI) 72 h [2]
13.2 ± 0.74 µM | NS(=O)(=O)c1ccc(/N=N/c2ccc(O)c(/C=N/c3ccc(O)cc3)c2)cc1 [Compound 3a, 4-((E)-(4-hydroxy-3-((E)-((4-hydroxyphenyl)imino)methyl)phenyl)diazenyl)benzenesulfonamide] | 11.18 ± 0.012 µM | 1.98 ± 0.002 µM | 10.9 ± 0.005 µM | 9.49 ± 0.012 µM | 1.02 | 0.20
13.6 ± 0.95 µM | NS(=O)(=O)c1ccc(/N=N/c2ccc(O)c(/C=N/c3ccccc3O)c2)cc1 [Compound 3c, 4-((E)-(4-hydroxy-3-((E)-((2hydroxyphenyl)imino)methyl)phenyl)diazenyl)benzenesulfonamide] | 16.82 ± 0.01 µM | 2.23 ± 0.001 µM | 21.16 ± 0.014 µM | 9.26 ± 0.002 µM | 0.79 | 0.24
14 ± 1.45 µM | COc1ccc(/N=C/c2cc(/N=N/c3ccc(S(N)(=O)=O)cc3)ccc2O)cc1 [Compound 3f, 4-((E)-(4-hydroxy-3-((E)-((4-methoxyphenyl)imino)methyl)phenyl)diazenyl)benzenesulfonamid] | 11.01 ± 0.016 µM | 2.67 ± 0.009 µM | 8.94 ± 0.013 µM | 7.62 ± 0.018 µM | 1.23 | 0.35
12.4 ± 0.55 µM | NC(=S)N/N=C/c1cc(/N=N/c2ccc(S(N)(=O)=O)cc2)ccc1O [Compound 3j, 2-((E)-2-hydroxy-5-((E)-(4-sulfamoylphenyl)diazenyl)benzylidene)hydrazine-1-carbothioamide] | 17.43 ± 0.019 µM | 11.26 ± 0.008 µM | 6.52 ± 0.007 µM | 5.27 ± 0.006 µM | 2.67 | 2.13
 | COc1cccc2c1C(=O)c1c(O)c3c(c(O)c1C2=O)C[C@@](O)(C(=O)CO)C[C@@H]3O[C@H]1C[C@H](N)[C@H](O)[C@H](C)O1 [Doxorubicin, reference compound] | 13.2 ± 0.1 µM | 2.85 ± 0.1 µM | 3.42 ± 0.1 µM | 0.68 ± 0.1 µM | 3.86 | 4.20
13.6 ± 0.38 µM | O=C1O[C@H]([C@@H](O)CO)C(O)=C1O [ascorbic acid, reference compound] |  |  |  |  |  | 
